Assay results from ChEMBL document CHEMBL3044673, “Design, synthesis and insecticidal activity of novel phenylpyrazoles containing a 2,2,2-trichloro-1-alkoxyethyl moiety” (2010).

How the values were obtained:
Format in all cases: functional
Plutella xylostella [1] = test: Insecticidal activity against Plutella xylostella (diamondback moth) grown on compound pre-treated fresh cabbage leaves assessed as insect mortality at 10 mg/kg measured 3 days post compound treatment by leaf-dip method; details: Plutella xylostella
In short: (§1)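 Leaf-dip stomach-toxicity assay on laboratory-reared diamondback moth. Test solutions came from a 200 mg L^-1 stock in dimethylformamide, diluted with water containing TW-20. Control leaves were treated with water and dimethylformamide. Tests were held at 25±1 °C, percentage mortality was scored 3 days after treatment, and each treatment was run three times.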

Aphis craccivora [2] = test: Insecticidal activity against Aphis craccivora (cowpea aphid) infested tender soybean shoots exposed to 200 mg/kg test compound solution assessed as insect mortality measured 24 hr post compound treatment
In short: (§2)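 Soybean tender shoots carrying 60 aphids were dipped in test solutions. Solutions were made from a 200 mg L^-1 stock in dimethylformamide, diluted with water containing TW-20. Insects were laboratory-reared, tests were held at 25±1 °C, and mortality was scored.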

Plutella xylostella [3] = test: Insecticidal activity against Plutella xylostella (diamondback moth) grown on compound pre-treated fresh cabbage leaves assessed as insect mortality at 100 mg/kg measured 3 days post compound treatment by leaf-dip method; in short: as §1
Plutella xylostella [4] = test: Insecticidal activity against Plutella xylostella (diamondback moth) grown on compound pre-treated fresh cabbage leaves assessed as insect mortality at 200 mg/kg measured 3 days post compound treatment by leaf-dip method; in short: as §1
Culex pipiens pallens [5] = test: Insecticidal activity against Culex pipiens pallens (mosquito) assessed as insect mortality at 100 ug/kg measured 1 day post compound treatment; details: Culex pipiens, 24 h
In short: (§3)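 Fourth-instar Culex pipiens pallens larvae, 20 per test, were laboratory-reared and placed in 100 mL of test solution made by adding 1 mL of compound dilution to 99 mL of water. Tests were held at 25±1 °C, percentage mortality was scored 1 day after treatment, and each test was run three times.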

Aphis craccivora [6] = test: Insecticidal activity against Aphis craccivora (cowpea aphid) infested tender soybean shoots exposed to 10 mg/kg test compound solution assessed as insect mortality measured 24 hr post compound treatment; details: Aphis craccivora, 24 h; in short: as §2
Culex pipiens pallens [7] = test: Insecticidal activity against Culex pipiens pallens (mosquito) assessed as insect mortality at 10 ug/kg measured 1 day post compound treatment; details: 24 h; in short: as §3
Culex pipiens pallens [8] = test: Insecticidal activity against Culex pipiens pallens (mosquito) assessed as insect mortality at 5 ug/kg measured 1 day post compound treatment; details: 24 h; in short: as §3
Culex pipiens pallens [9] = test: Insecticidal activity against Culex pipiens pallens (mosquito) assessed as insect mortality at 25 ug/kg measured 1 day post compound treatment; details: 24 h; in short: as §3
Aphis craccivora [10] = test: Insecticidal activity against Aphis craccivora (cowpea aphid) infested tender soybean shoots exposed to 25 mg/kg test compound solution assessed as insect mortality measured 24 hr post compound treatment; in short: as §2
Plutella xylostella [11] = test: Insecticidal activity against Plutella xylostella (diamondback moth) grown on compound pre-treated fresh cabbage leaves assessed as insect mortality at 50 mg/kg measured 3 days post compound treatment by leaf-dip method; in short: as §1
Culex pipiens pallens [12] = test: Insecticidal activity against Culex pipiens pallens (mosquito) assessed as insect mortality at 50 ug/kg measured 1 day post compound treatment; details: 24 h; in short: as §3
Aphis craccivora [13] = test: Insecticidal activity against Aphis craccivora (cowpea aphid) infested tender soybean shoots exposed to 100 mg/kg test compound solution assessed as insect mortality measured 24 hr post compound treatment; in short: as §2
Plutella xylostella [14] = test: Insecticidal activity against Plutella xylostella (diamondback moth) grown on compound pre-treated fresh cabbage leaves assessed as insect mortality at 25 mg/kg measured 3 days post compound treatment by leaf-dip method; details: Plutella xylostella; in short: as §1
Aphis craccivora [15] = test: Insecticidal activity against Aphis craccivora (cowpea aphid) infested tender soybean shoots exposed to 50 mg/kg test compound solution assessed as insect mortality measured 24 hr post compound treatment; in short: as §2
Culex pipiens pallens [16] = test: Insecticidal activity against Culex pipiens pallens (mosquito) assessed as insect mortality at 2.5 ug/kg measured 1 day post compound treatment; details: 24 h; in short: as §3
Aphis craccivora [17] = test: Insecticidal activity against Aphis craccivora (cowpea aphid) infested tender soybean shoots exposed to 5 mg/kg test compound solution assessed as insect mortality measured 24 hr post compound treatment; details: Aphis craccivora, 24 h; in short: as §2
Aphis craccivora [18] = test: Insecticidal activity against Aphis craccivora (cowpea aphid) infested tender soybean shoots exposed to 2.5 mg/kg test compound solution assessed as insect mortality measured 24 hr post compound treatment; details: Aphis craccivora, 24 h; in short: as §2
Plutella xylostella [19] = test: Insecticidal activity against Plutella xylostella (diamondback moth) grown on compound pre-treated fresh cabbage leaves assessed as insect mortality at 5 mg/kg measured 3 days post compound treatment by leaf-dip method; details: Plutella xylostella; in short: as §1
Plutella xylostella [20] = test: Insecticidal activity against Plutella xylostella (diamondback moth) grown on compound pre-treated fresh cabbage leaves assessed as insect mortality at 2.5 mg/kg measured 3 days post compound treatment by leaf-dip method; in short: as §1

Compound	mortality at 10 mg/kg (Plutella xylostella [1]) [%]	mortality at 200 mg/kg (Aphis craccivora [2]) [%]	mortality at 100 mg/kg (Plutella xylostella [3]) [%]	mortality at 200 mg/kg (Plutella xylostella [4]) [%]	mortality at 0.1 mg/kg (Culex pipiens pallens [5]) [%]	mortality at 10 mg/kg (Aphis craccivora [6]) [%]	mortality at 0.01 mg/kg (Culex pipiens pallens [7]) [%]	mortality at 0.005 mg/kg (Culex pipiens pallens [8]) [%]	mortality at 0.025 mg/kg (Culex pipiens pallens [9]) [%]	mortality at 25 mg/kg (Aphis craccivora [10]) [%]	mortality at 50 mg/kg (Plutella xylostella [11]) [%]	mortality at 0.05 mg/kg (Culex pipiens pallens [12]) [%]	mortality at 100 mg/kg (Aphis craccivora [13]) [%]	mortality at 25 mg/kg (Plutella xylostella [14]) [%]	mortality at 50 mg/kg (Aphis craccivora [15]) [%]	mortality at 0.0025 mg/kg (Culex pipiens pallens [16]) [%]	mortality at 5 mg/kg (Aphis craccivora [17]) [%]	mortality at 2.5 mg/kg (Aphis craccivora [18]) [%]	mortality at 5 mg/kg (Plutella xylostella [19]) [%]	mortality at 2.5 mg/kg (Plutella xylostella [20]) [%]
CCCOC(Nc1c(SCC)c(C#N)nn1-c1c(Cl)cc(C(F)(F)F)cc1Cl)C(Cl)(Cl)Cl (stereo not given)	17	95	100	100	100	0	100	50	100	53	89	100	90	58	85	–	–	–	–	–
CCOC(Nc1c(SCC)c(C#N)nn1-c1c(Cl)cc(C(F)(F)F)cc1Cl)C(Cl)(Cl)Cl (stereo not given)	18	90	100	100	100	0	100	0	100	35	96	100	86	44	75	–	–	–	–	–
CCCOC(Nc1c(SC)c(C#N)nn1-c1c(Cl)cc(C(F)(F)F)cc1Cl)C(Cl)(Cl)Cl (stereo not given)	0	100	100	100	100	21	100	100	100	43	36	100	100	17	90	100	0	0	–	–
CCSc1c(C#N)nn(-c2c(Cl)cc(C(F)(F)F)cc2Cl)c1NC(OC)C(Cl)(Cl)Cl (stereo not given)	0	93	100	100	100	0	100	100	100	62	94	100	90	34	80	30	–	–	–	–
COC(Nc1c(SC)c(C#N)nn1-c1c(Cl)cc(C(F)(F)F)cc1Cl)C(Cl)(Cl)Cl (stereo not given)	86	100	100	100	100	89	100	100	100	94	100	100	100	100	100	70	43	0	76	25
CCOC(Nc1c(SC)c(C#N)nn1-c1c(Cl)cc(C(F)(F)F)cc1Cl)C(Cl)(Cl)Cl (stereo not given)	68	100	100	100	100	0	100	100	100	43	100	100	100	84	56	80	0	–	43	0
CSc1c(C#N)nn(-c2c(Cl)cc(C(F)(F)F)cc2Cl)c1NC(OCCCl)C(Cl)(Cl)Cl (stereo not given)	100	100	100	100	100	73	100	20	100	98	100	100	100	100	100	–	69	62	87	62
CCSc1c(C#N)nn(-c2c(Cl)cc(C(F)(F)F)cc2Cl)c1NC(OCCCl)C(Cl)(Cl)Cl (stereo not given)	27	100	100	100	100	51	100	100	100	100	88	100	100	43	100	60	0	–	0	–
